{"source": "paper PMC10928850", "about": "(RSC Advances, 2024)", "key": {"[1]": {"system": "human colon (Caco-2) cancer cell line", "assay": "MTT cytotoxicity, colon cancer Caco-2", "type": "cell-based", "settings": "for IC50: Homo sapiens, Caco-2, 48 h, read-out: IC50 Colon cancer (Caco-2); for Therapeutic index (TI) Colon cancer (Caco-2): IC50 on the normal cells (WI-38)/IC50 on the cancer cells (Caco-2)"}, "Iron reducing power": {"assay": "Iron reducing power", "settings": "mean ± SE, three replicates", "summary_of_the_method": "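Reducing power was measured by the Oyaizu method and expressed in μg mL−1, with ascorbic acid as the standard.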"}, "[2]": {"assay": "ABTS radical scavenging assay", "settings": "at equal concentrations; mean ± SE, three replicates"}, "[3]": {"assay": "DPPH radical scavenging activity", "settings": "mean ± SE, three replicates"}, "[4]": {"assay": "Total antioxidant capacity", "settings": "mean ± SE, three replicates"}, "proteinase (trypsin)": {"system": "proteinase (trypsin)", "assay": "Anti-arthritic: proteinase inhibitory activity", "type": "biochemical", "settings": "at the same concentration; mean ± SE, three replicates"}, "[5]": {"system": "bovine serum albumin (BSA)", "assay": "Anti-arthritic: inhibition of protein denaturation", "settings": "inhibitory effect, at the same concentration; mean ± SE, three replicates"}, "[6]": {"target": "acetylcholinesterase (AChE) (Homo sapiens, UniProt P22303)", "sequence (P22303 32-614, species assumed)": "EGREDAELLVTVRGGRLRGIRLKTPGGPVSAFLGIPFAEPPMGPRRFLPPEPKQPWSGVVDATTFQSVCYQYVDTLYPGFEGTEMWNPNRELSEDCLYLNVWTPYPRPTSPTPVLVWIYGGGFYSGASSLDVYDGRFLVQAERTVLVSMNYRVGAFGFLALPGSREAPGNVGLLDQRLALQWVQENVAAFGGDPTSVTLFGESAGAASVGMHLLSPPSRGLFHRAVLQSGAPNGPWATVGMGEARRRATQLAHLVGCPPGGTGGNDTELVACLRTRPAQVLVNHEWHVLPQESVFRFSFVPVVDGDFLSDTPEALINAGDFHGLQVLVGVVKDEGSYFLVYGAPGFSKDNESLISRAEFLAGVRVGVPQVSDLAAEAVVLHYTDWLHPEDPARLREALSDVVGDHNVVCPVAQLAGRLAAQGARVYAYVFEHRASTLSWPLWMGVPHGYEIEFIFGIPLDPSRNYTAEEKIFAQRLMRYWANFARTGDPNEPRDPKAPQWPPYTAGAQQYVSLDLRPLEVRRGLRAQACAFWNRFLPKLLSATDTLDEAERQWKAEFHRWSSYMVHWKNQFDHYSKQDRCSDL", "assay": "Acetylcholinesterase inhibition, Ellman's method", "type": "biochemical", "settings": "for AChE Inhibition (%): at the same concentration, mean ± SE, three replicates"}, "β-glucosidase": {"system": "β-glucosidase", "assay": "β-Glucosidase enzyme inhibition", "type": "biochemical", "settings": "mean ± SE, three replicates; for β-Glucosidase Inhibition (%): at the same concentration"}, "[7]": {"system": "human lung (A549) cancer cell line", "assay": "MTT cytotoxicity, lung cancer A549", "type": "cell-based", "settings": "A549, 48 h, read-out: IC50 Lung cancer (A549)", "summary_of_the_method": "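Human lung A549 cells, run alongside Caco-2 colon cancer and normal WI-38 lung cells, were exposed to test compound. Viability was read by MTT, with optical density at 590. IC50 and percentage growth inhibition were computed with IC50 calculation software.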"}, "[8]": {"system": "normal lung (WI-38) cell line", "assay": "MTT cytotoxicity, normal lung WI-38", "type": "cell-based", "settings": "Homo sapiens, WI-38, 48 h, read-out: IC50 Normal lung (WI-38)"}, "α-amylase": {"target": "T1, α-amylase (Sus scrofa, UniProt P00690)", "T1 sequence (P00690 16-511)": "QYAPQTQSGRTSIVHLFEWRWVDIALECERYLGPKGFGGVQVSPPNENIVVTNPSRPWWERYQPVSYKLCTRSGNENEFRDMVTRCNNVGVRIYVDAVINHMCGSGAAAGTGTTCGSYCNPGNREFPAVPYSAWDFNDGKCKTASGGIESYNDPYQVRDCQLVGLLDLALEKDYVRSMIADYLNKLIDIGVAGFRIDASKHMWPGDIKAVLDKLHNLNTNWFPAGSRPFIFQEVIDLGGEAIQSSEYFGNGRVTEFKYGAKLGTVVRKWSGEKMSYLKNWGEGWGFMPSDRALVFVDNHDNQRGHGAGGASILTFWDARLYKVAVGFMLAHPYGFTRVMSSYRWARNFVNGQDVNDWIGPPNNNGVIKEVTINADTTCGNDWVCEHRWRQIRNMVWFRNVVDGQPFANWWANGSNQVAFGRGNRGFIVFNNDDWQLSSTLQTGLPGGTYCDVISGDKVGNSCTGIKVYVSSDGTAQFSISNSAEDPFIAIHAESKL", "assay": "α-Amylase enzyme inhibition", "type": "biochemical", "settings": "at the same concentration; mean ± SE, three replicates"}, "α-glucosidase": {"target": "α-glucosidase (Saccharomyces cerevisiae, UniProt P53341)", "sequence (P53341 whole entry)": "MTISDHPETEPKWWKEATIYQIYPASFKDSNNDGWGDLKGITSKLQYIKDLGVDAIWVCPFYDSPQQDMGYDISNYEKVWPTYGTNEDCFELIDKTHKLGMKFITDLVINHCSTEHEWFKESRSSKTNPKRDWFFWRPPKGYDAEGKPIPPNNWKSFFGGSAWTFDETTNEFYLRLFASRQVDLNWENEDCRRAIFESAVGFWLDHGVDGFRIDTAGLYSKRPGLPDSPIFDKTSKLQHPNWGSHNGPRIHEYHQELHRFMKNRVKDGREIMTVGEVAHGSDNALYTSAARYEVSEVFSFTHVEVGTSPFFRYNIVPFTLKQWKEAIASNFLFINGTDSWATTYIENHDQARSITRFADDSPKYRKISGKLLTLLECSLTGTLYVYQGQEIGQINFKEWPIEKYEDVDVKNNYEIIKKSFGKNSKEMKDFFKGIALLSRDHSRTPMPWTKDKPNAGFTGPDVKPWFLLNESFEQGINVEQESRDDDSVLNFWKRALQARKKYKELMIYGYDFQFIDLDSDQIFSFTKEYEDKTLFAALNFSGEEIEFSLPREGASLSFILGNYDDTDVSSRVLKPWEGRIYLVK", "assay": "α-Glucosidase enzyme inhibition", "type": "biochemical", "settings": "at the same concentration; mean ± SE, three replicates"}, "α-glucosidase enzyme": {"system": "α-glucosidase enzyme", "assay": "Electrophoretic α-glucosidase pattern", "type": "biochemical", "settings": "enzyme treated at concentration equivalent to IC50"}}, "data": [{"smiles": "COc1ccc(Nc2nn3c(-c4ccccc4)ccnc3c2C(=O)Nc2ccccc2)cc1", "note": "[12a]", "values": [{"measurement": "IC50", "setting": "[1]", "result": 38.1, "unit": "µg/mL"}, {"measurement": "Therapeutic index (TI) Colon cancer (Caco-2)", "setting": "[1]", "result": 3.5}, {"measurement": "Antioxidant activity IRP", "setting": "Iron reducing power", "result": "17.29 ± 0.04", "unit": "µg/mL"}, {"measurement": "Scavenging activity ABTS (%)", "setting": "[2]", "result": "25.28 ± 0.06", "unit": "%"}, {"measurement": "Scavenging activity DPPH IC50", "setting": "[3]", "result": "19.63 ± 0.04", "unit": "µg/mL"}, {"measurement": "Antioxidant activity TAC", "setting": "[4]", "result": "30.58 ± 0.07", "unit": "mg gallic acid per g"}, {"measurement": "Anti-arthritic activity: Inhibition of proteinase (%)", "setting": "proteinase (trypsin)", "result": "14.91 ± 0.03", "unit": "%"}, {"measurement": "Anti-arthritic activity: Proteinase denaturation (%)", "setting": "[5]", "result": "16.24 ± 0.04", "unit": "%"}, {"measurement": "IC50", "setting": "[6]", "result": 7.67, "unit": "mM"}, {"measurement": "AChE Inhibition (%)", "setting": "[6]", "result": "14.92 ± 0.02", "unit": "%"}, {"measurement": "β-Glucosidase Inhibition (%)", "setting": "β-glucosidase", "result": "7.67 ± 0.01", "unit": "%"}, {"measurement": "β-Glucosidase IC50", "setting": "β-glucosidase", "result": "6470 ± 10", "unit": "µg/mL"}, {"measurement": "IC50", "setting": "[7]", "result": 47.8, "unit": "µg/mL"}, {"measurement": "IC50", "setting": "[8]", "result": 134, "unit": "µg/mL"}]}, {"smiles": "COc1ccc(Nc2nn3c(-c4ccccc4)ccnc3c2C(=O)Nc2ccc(Cl)cc2)cc1", "note": "[12b]", "values": [{"measurement": "IC50", "setting": "[1]", "result": 29.8, "unit": "µg/mL"}, {"measurement": "Therapeutic index (TI) Colon cancer (Caco-2)", "setting": "[1]", "result": 10.24}, {"measurement": "Antioxidant activity IRP", "setting": "Iron reducing power", "result": "17.97 ± 0.04", "unit": "µg/mL"}, {"measurement": "Scavenging activity ABTS (%)", "setting": "[2]", "result": "28.23 ± 0.06", "unit": "%"}, {"measurement": "Scavenging activity DPPH IC50", "setting": "[3]", "result": "18.33 ± 0.04", "unit": "µg/mL"}, {"measurement": "Antioxidant activity TAC", "setting": "[4]", "result": "31.27 ± 0.07", "unit": "mg gallic acid per g"}, {"measurement": "Anti-arthritic activity: Inhibition of proteinase (%)", "setting": "proteinase (trypsin)", "result": "16.25 ± 0.04", "unit": "%"}, {"measurement": "Anti-arthritic activity: Proteinase denaturation (%)", "setting": "[5]", "result": "17.55 ± 0.04", "unit": "%"}, {"measurement": "IC50", "setting": "[6]", "result": 6.7, "unit": "mM"}, {"measurement": "AChE Inhibition (%)", "setting": "[6]", "result": "16.00 ± 0.04", "unit": "%"}, {"measurement": "β-Glucosidase Inhibition (%)", "setting": "β-glucosidase", "result": "9.66 ± 0.02", "unit": "%"}, {"measurement": "β-Glucosidase IC50", "setting": "β-glucosidase", "result": "5180 ± 10", "unit": "µg/mL"}, {"measurement": "IC50", "setting": "[7]", "result": 40.5, "unit": "µg/mL"}, {"measurement": "IC50", "setting": "[8]", "result": 305, "unit": "µg/mL"}]}, {"smiles": "C[C@H]1O[C@H](O[C@H]2[C@H](O)[C@@H](O)[C@@H](O[C@H]3[C@H](O)[C@@H](O)C(O)O[C@@H]3CO)O[C@@H]2CO)[C@H](O)[C@@H](O)[C@@H]1N[C@H]1C=C(CO)[C@@H](O)[C@H](O)[C@H]1O", "note": "(stereo partly shown) [Acarbose]", "values": [{"measurement": "α-Amylase Inhibition (%)", "setting": "α-amylase", "result": "65.95 ± 0.01", "unit": "%"}, {"measurement": "β-Glucosidase Inhibition (%)", "setting": "β-glucosidase", "result": "47.70 ± 0.01", "unit": "%"}, {"measurement": "β-Glucosidase IC50", "setting": "β-glucosidase", "result": "1070 ± 10", "unit": "µg/mL"}, {"measurement": "α-Glucosidase Inhibition (%)", "setting": "α-glucosidase", "result": "55.45 ± 0.01", "unit": "%"}, {"measurement": "α-glucosidase band (45 KDa) Qty (Band Quantity)", "setting": "α-glucosidase enzyme", "result": "completely decreasing the protein band"}]}, {"smiles": "O=C1O[C@H]([C@@H](O)CO)C(O)=C1O", "note": "[Ascorbic acid, reference compound]", "values": [{"measurement": "Scavenging activity ABTS (%)", "setting": "[2]", "result": "39.09 ± 0.09", "unit": "%"}, {"measurement": "Scavenging activity DPPH IC50", "setting": "[3]", "result": "4.05 ± 0.01", "unit": "µg/mL"}]}, {"smiles": "O=C(O)Cc1ccccc1Nc1c(Cl)cccc1Cl", "note": "[Diclofenac sodium, reference compound]", "values": [{"measurement": "Anti-arthritic activity: Inhibition of proteinase (%)", "setting": "proteinase (trypsin)", "result": "41.88 ± 0.09", "unit": "%"}]}, {"smiles": "COc1cccc2c1C(=O)c1c(O)c3c(c(O)c1C2=O)C[C@@](O)(C(=O)CO)C[C@@H]3O[C@H]1C[C@H](N)[C@H](O)[C@H](C)O1", "note": "[Doxorubicin, reference compound]", "values": [{"measurement": "IC50", "setting": "[1]", "result": 28.4, "unit": "µg/mL"}, {"measurement": "Therapeutic index (TI) Colon cancer (Caco-2)", "setting": "[1]", "result": 2.67}, {"measurement": "IC50", "setting": "[7]", "result": 31.3, "unit": "µg/mL"}, {"measurement": "IC50", "setting": "[8]", "result": 76, "unit": "µg/mL"}]}]}
